Results as given in ChEMBL document CHEMBL4689842, “EUbOPEN Chemogenomics Library wave 1” (2021).

Test system: U2OS
Experiment: Multiplex assay against U2OS
Assay type: toxicity, cell-based
Conditions: human
Procedure, shortened: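 Live cells carried four stains from seeding: Hoechst33342, BioTracker Green Microtubule Cytoskeleton Dye, MitoTracker Red and Annexin V Alexa Fluor 680. They were imaged on a CQ1 microscope at 37°C and 5% CO2 after compound addition. Using CellPathfinder machine-learning gating, cells were split into Hoechst high-intensity objects or normal cells, normal cells into healthy, pyknosed or fragmented nuclei, and pyknosed cells into mitotic or apoptotic; tubulin, mitochondrial-mass and membrane-permeability phenotypes are per cents of healthy-nucleus cells.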

[1] = 12 h, 1 µM, compound concentration 1 uM, replicate 1
[2] = 12 h, 1 µM, compound concentration 1 uM, replicate 2
[3] = 12 h, 10 µM, compound concentration 10 uM, replicate 1
[4] = 12 h, 10 µM, compound concentration 10 uM, replicate 2
[5] = 24 h, 1 µM, compound concentration 1 uM, replicate 1
[6] = 24 h, 1 µM, compound concentration 1 uM, replicate 2
[7] = 24 h, 10 µM, compound concentration 10 uM, replicate 1
[8] = 24 h, 10 µM, compound concentration 10 uM, replicate 2
[9] = 48 h, 1 µM, compound concentration 1 uM, replicate 1
[10] = 48 h, 1 µM, compound concentration 1 uM, replicate 2
[11] = 48 h, 10 µM, compound concentration 10 uM, replicate 1
[12] = 48 h, 10 µM, compound concentration 10 uM, replicate 2

COc1cc(-n2cnc3cc(-c4ccc(Cl)cc4)sc3c2=O)ccc1OCCN1CCCC1
Population Apoptotic (%) [1]: 45% | Population Fragmented Nuclei (%) [1]: 12% | Population Healthy Nuclei (%) [1]: 70% | Population Hoechst High Intensity Objects (%) [1]: 9% | Population Membrane Permeable-Phenotype (%) [1]: 9% | Population Mitochondria Different-Phenotype (%) [1]: 63% | Population Mitotic Cells (%) [1]: 54% | Population Normal (%) [1]: 90% | Population Pyknosed Nuclei (%) [1]: 16% | Population Tubulin-Different-Phenotype (%) [1]: 65% | Total Cell Count [1]: 157 | Population Apoptotic (%) [2]: 71% | Population Fragmented Nuclei (%) [2]: 11% | Population Healthy Nuclei (%) [2]: 77% | Population Hoechst High Intensity Objects (%) [2]: 16% | Population Membrane Permeable-Phenotype (%) [2]: 10% | Population Mitochondria Different-Phenotype (%) [2]: 44% | Population Mitotic Cells (%) [2]: 28% | Population Normal (%) [2]: 84% | Population Pyknosed Nuclei (%) [2]: 11% | Population Tubulin-Different-Phenotype (%) [2]: 34% | Total Cell Count [2]: 78 | Population Apoptotic (%) [3]: 72% | Population Fragmented Nuclei (%) [3]: 32% | Population Healthy Nuclei (%) [3]: 13% | Population Hoechst High Intensity Objects (%) [3]: 10% | Population Membrane Permeable-Phenotype (%) [3]: 61% | Population Mitochondria Different-Phenotype (%) [3]: 100% | Population Mitotic Cells (%) [3]: 27% | Population Normal (%) [3]: 90% | Population Pyknosed Nuclei (%) [3]: 54% | Population Tubulin-Different-Phenotype (%) [3]: 100% | Total Cell Count [3]: 144 | Population Apoptotic (%) [4]: 26% | Population Fragmented Nuclei (%) [4]: 22% | Population Healthy Nuclei (%) [4]: 57% | Population Hoechst High Intensity Objects (%) [4]: 8% | Population Membrane Permeable-Phenotype (%) [4]: 34% | Population Mitochondria Different-Phenotype (%) [4]: 93% | Population Mitotic Cells (%) [4]: 73% | Population Normal (%) [4]: 91% | Population Pyknosed Nuclei (%) [4]: 19% | Population Tubulin-Different-Phenotype (%) [4]: 97% | Total Cell Count [4]: 75 | Population Apoptotic (%) [5]: 56% | Population Fragmented Nuclei (%) [5]: 6% | Population Healthy Nuclei (%) [5]: 76% | Population Hoechst High Intensity Objects (%) [5]: 6% | Population Membrane Permeable-Phenotype (%) [5]: 8% | Population Mitochondria Different-Phenotype (%) [5]: 45% | Population Mitotic Cells (%) [5]: 43% | Population Normal (%) [5]: 93% | Population Pyknosed Nuclei (%) [5]: 16% | Population Tubulin-Different-Phenotype (%) [5]: 42% | Total Cell Count [5]: 175 | Population Apoptotic (%) [6]: 62% | Population Fragmented Nuclei (%) [6]: 16% | Population Healthy Nuclei (%) [6]: 71% | Population Hoechst High Intensity Objects (%) [6]: 10% | Population Membrane Permeable-Phenotype (%) [6]: 6% | Population Mitochondria Different-Phenotype (%) [6]: 25% | Population Mitotic Cells (%) [6]: 37% | Population Normal (%) [6]: 89% | Population Pyknosed Nuclei (%) [6]: 12% | Population Tubulin-Different-Phenotype (%) [6]: 21% | Total Cell Count [6]: 83 | Population Apoptotic (%) [7]: 95% | Population Fragmented Nuclei (%) [7]: 48% | Population Healthy Nuclei (%) [7]: 3% | Population Hoechst High Intensity Objects (%) [7]: 11% | Population Membrane Permeable-Phenotype (%) [7]: 100% | Population Mitochondria Different-Phenotype (%) [7]: 100% | Population Mitotic Cells (%) [7]: 4% | Population Normal (%) [7]: 88% | Population Pyknosed Nuclei (%) [7]: 47% | Population Tubulin-Different-Phenotype (%) [7]: 100% | Total Cell Count [7]: 147 | Population Apoptotic (%) [8]: 47% | Population Fragmented Nuclei (%) [8]: 24% | Population Healthy Nuclei (%) [8]: 52% | Population Hoechst High Intensity Objects (%) [8]: 14% | Population Membrane Permeable-Phenotype (%) [8]: 42% | Population Mitochondria Different-Phenotype (%) [8]: 89% | Population Mitotic Cells (%) [8]: 52% | Population Normal (%) [8]: 85% | Population Pyknosed Nuclei (%) [8]: 23% | Population Tubulin-Different-Phenotype (%) [8]: 81% | Total Cell Count [8]: 74 | Population Apoptotic (%) [9]: 59% | Population Fragmented Nuclei (%) [9]: 10% | Population Hoechst High Intensity Objects (%) [9]: 3% | Population Membrane Permeable-Phenotype (%) [9]: 7% | Population Mitochondria Different-Phenotype (%) [9]: 28% | Population Mitotic Cells (%) [9]: 40% | Population Normal (%) [9]: 96% | Population Pyknosed Nuclei (%) [9]: 14% | Population Tubulin-Different-Phenotype (%) [9]: 31% | Total Cell Count [9]: 187 | Population Apoptotic (%) [10]: 63% | Population Fragmented Nuclei (%) [10]: 12% | Population Healthy Nuclei (%) [10]: 74% | Population Hoechst High Intensity Objects (%) [10]: 5% | Population Membrane Permeable-Phenotype (%) [10]: 21% | Population Mitochondria Different-Phenotype (%) [10]: 31% | Population Mitotic Cells (%) [10]: 36% | Population Normal (%) [10]: 94% | Population Pyknosed Nuclei (%) [10]: 13% | Population Tubulin-Different-Phenotype (%) [10]: 19% | Total Cell Count [10]: 79 | Population Apoptotic (%) [11]: 97% | Population Fragmented Nuclei (%) [11]: 33% | Population Healthy Nuclei (%) [11]: 7% | Population Hoechst High Intensity Objects (%) [11]: 20% | Population Membrane Permeable-Phenotype (%) [11]: 88% | Population Mitochondria Different-Phenotype (%) [11]: 100% | Population Mitotic Cells (%) [11]: 2% | Population Normal (%) [11]: 79% | Population Pyknosed Nuclei (%) [11]: 59% | Population Tubulin-Different-Phenotype (%) [11]: 100% | Total Cell Count [11]: 189 | Population Apoptotic (%) [12]: 53% | Population Fragmented Nuclei (%) [12]: 25% | Population Healthy Nuclei (%) [12]: 59% | Population Hoechst High Intensity Objects (%) [12]: 5% | Population Membrane Permeable-Phenotype (%) [12]: 56% | Population Mitochondria Different-Phenotype (%) [12]: 96% | Population Mitotic Cells (%) [12]: 46% | Population Normal (%) [12]: 94% | Population Pyknosed Nuclei (%) [12]: 15% | Population Tubulin-Different-Phenotype (%) [12]: 96% | Total Cell Count [12]: 87
